For series [1] the following is noted: cited from earlier work; for oral bioavailability: purified constituents of TCMs.
For another series, the system named is Caco-2 cells. Description: Uptake of BBR in Caco-2 cells with endocytosis inhibitors. Conditions: Nnps containing 10 μg/mL BBR, 4 h, indomethacin 100 μg/mL, chlorpromazine 10 μg/mL, cytochalasin D 5 μM. The format is cell-based, human.
Series [2] can be described thus: Solubility of BBR in supersaturated aqueous solutions. Particulars: water, thermodynamic from solid. In kind it is physicochemical. In outline: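 Supersaturated aqueous preparations, each at 10 mg/mL BBR, were sonicated 1 h and centrifuged at 16,000 rpm for 10 min. BBR in the supernatant was quantified by LC-MS. n = 6.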
The format of series [3] is physicochemical. An outline of the steps:
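Test material containing 10 mg BBR was enclosed in a blank capsule and run in a rotating-basket tester at 50 rpm and 37 ± 0.5°C. Medium was 900 mL HCl buffer (2.0 g NaCl, pH 1.2; sampled 5–90 min) or 0.2 M sodium phosphate (pH 6.8; sampled 2.5 min–6 h). Samples were 0.22-μm filtered and centrifuged, then BBR was quantified by LC-MS. n = 6.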

Series [4] can be described thus: Metabolism stability of BBR in intestinal S9. Particulars: mouse, intestinal S9, pH 7.4. The format is in vitro ADME. An outline of the steps: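 Mouse intestinal S9 (2 mg/mL) plus test material (BBR final 10 μg/mL) in 50 mM Tris-HCl pH 7.4 was preincubated 5 min at 37°C, then started with NADPH (1 mg/mL). After 0.5 or 1 h, reactions were stopped with equal-volume chilled methanol containing carbamazepine internal standard and centrifuged. Residual BBR and demethylberberine were measured by LC-MS/MS.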

Series [5] in a line: Transportation of BBR across MDCK-MDR1 cell monolayer. In kind it is in vitro ADME, canine. Particulars: dog. An outline of the steps: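 MDCK-MDR1 cells were grown in DMEM/10% FBS/15 mM HEPES and seeded on polycarbonate Transwells (2×10^5 cells/mL) until TEER exceeded 500 Ω·cm2. Cells were equilibrated 20 min in HBSS (pH 7.2). BBR (final 10 μg/mL) was added apical or basolateral, and both sides were sampled after 2 or 4 h for LC-MS/MS. Papp = ΔQ/(Δt·A·C0), with A 0.33 cm2.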

Results on 12 compounds are retold here after PMC8451076 (International Journal of Nanomedicine, 2021).

Where a name gives a salt, the structure may show the parent alone. Read-outs that look alike come from different tables or passages of the source. Where only a bound is given, the exact number is not on record here.

`CC1(C)[C@@H](O[C@H]2O[C@H](C(=O)O)[C@@H](O)[C@H](O)[C@H]2O[C@@H]2O[C@H](C(=O)O)[C@@H](O)[C@H](O)[C@H]2O)CC[C@]2(C)[C@H]3C(=O)C=C4[C@@H]5C[C@@](C)(C(=O)O)CC[C@]5(C)CC[C@@]4(C)[C@]3(C)CC[C@@H]12` [glycyrrhizin]: in series [1], the oral bioavailability entry is on record as “less than 5%”.
In the case of `COc1cc(/C=C/C(=O)CC(=O)/C=C/c2ccc(O)c(OC)c2)ccc1O` [curcumin], in series [1], the oral bioavailability entry is “less than 5%”.
`CC(C)(O)[C@@H]1CC[C@](C)([C@H]2[C@@H](O)C[C@@]3(C)[C@@H]4C[C@H](O[C@@H]5O[C@H](CO)[C@@H](O)[C@H](O)[C@H]5O)[C@H]5C(C)(C)[C@@H](O[C@@H]6OC[C@@H](O)[C@H](O)[C@H]6O)CC[C@@]56C[C@@]46CC[C@]23C)O1` [astragaloside IV]: the oral bioavailability entry in series [1] is listed as “less than 5%”.
For the compound `CN(C)CCCN1c2ccccc2Sc2ccc(Cl)cc21` [Chlorpromazine, chlorpromazine], in the series on Caco-2 cells, the “effect of endocytosis inhibitor on uptake of BBR carried by the Nnps” value (“effect of endocytosis inhibitor” for short) is given as “promoted the uptake”.
Turning to `CC(C)=CCC[C@](C)(O[C@@H]1O[C@H](CO[C@@H]2O[C@H](CO)[C@@H](O)[C@H](O)[C@H]2O)[C@@H](O)[C@H](O)[C@H]1O)[C@H]1CC[C@]2(C)[C@@H]1[C@H](O)C[C@@H]1[C@@]3(C)CC[C@H](O[C@@H]4O[C@H](CO)[C@@H](O)[C@H](O)[C@H]4O[C@@H]4O[C@H](CO)[C@@H](O)[C@H](O)[C@H]4O)C(C)(C)[C@@H]3CC[C@]12C` [ginsenoside Rb1], the oral bioavailability result in series [1] was “less than 5%”.
On to `Cc1coc2c1C(=O)C(=O)c1c-2ccc2c1CCCC2(C)C` [tanshinone IIA], for which, in series [1], the oral bioavailability entry is “less than 5%”.
In the case of `C=C1[C@@H](C)[C@H]2[C@H](Cc3ccccc3)NC(=O)[C@]23[C@H](OC(C)=O)/C=C/[C@@](C)(O)C(=O)[C@@H](C)C/C=C/[C@H]3[C@@H]1O` [cytochalasin D], the “effect of endocytosis inhibitor” value in the series with Caco-2 cells is given as “promoted the uptake”.
One may read the solubility as the dissolved amount per volume that the medium holds. In general, half-life refers to how long it takes for the measured level to halve. A word on the Papp: it is a coefficient for how fast a substance crosses the barrier. A lower Papp goes with slow passage. With `COc1ccc2cc3[n+](cc2c1OC)CCc1cc2c(cc1-3)OCO2` [BBR, berberine hydrochloride], in series [2], the solubility at 1 h is roughly 3700 µg/mL. The “bioavailability of oral BBR” value in series [1] (oral) is 0.36%. The “fraction of BBR excreted directly with feces after oral administration” value in series [1] (oral) is on record as “approximately 56%”. For the same compound, the “intestinal elimination of the oral dose” value in series [1] (oral) is 43.5%. Moreover, the oral bioavailability result in series [1] is given as “less than 5%”. Moreover, the “dissolution rate of BBR” value turned out to be 7.5% in series [3] (artificial gastric juice (pH 1.2), 15 min); 35.3% in series [3] (artificial gastric juice (pH 1.2), end point); 1.8% in series [3] (artificial intestinal juice (pH 6.8), 15 min); 60.9% in series [3] (artificial intestinal juice (pH 6.8), end point 6 h). This compound also returned a half-life at 10 μg/mL in series [4] of 2.48 h. Besides, the Papp at 10 μg/mL in series [5] was less than 1 ×10⁻⁶ cm/s.
As for `O=C(O)[C@H]1O[C@@H](Oc2cc3oc(-c4ccccc4)cc(=O)c3c(O)c2O)[C@H](O)[C@@H](O)[C@@H]1O` [baicalin], the oral bioavailability entry in series [1] was “less than 5%”.
Consider `CC(C)=CCC[C@](C)(O[C@@H]1O[C@H](CO[C@@H]2OC[C@@H](O)[C@H](O)[C@H]2O)[C@@H](O)[C@H](O)[C@H]1O)[C@H]1CC[C@]2(C)[C@@H]1[C@H](O)C[C@@H]1[C@@]3(C)CC[C@H](O[C@@H]4O[C@H](CO)[C@@H](O)[C@H](O)[C@H]4O[C@@H]4O[C@H](CO)[C@@H](O)[C@H](O)[C@H]4O)C(C)(C)[C@@H]3CC[C@]12C` [Rb3, ginsenoside Rb3], for which the oral bioavailability result in series [1] was “less than 5%”.
Consider `COc1ccc2c(c1)c(CC(=O)O)c(C)n2C(=O)c1ccc(Cl)cc1` [Indomethacin, indomethacin], for which the “effect of endocytosis inhibitor” value in the series with Caco-2 cells was “significantly reduced”.
Consider `CC(C)=CCC[C@](C)(O[C@@H]1O[C@H](CO[C@@H]2OC[C@H](O)[C@H](O)[C@H]2O)[C@@H](O)[C@H](O)[C@H]1O)[C@H]1CC[C@]2(C)[C@@H]1[C@H](O)C[C@@H]1[C@@]3(C)CC[C@H](O[C@@H]4O[C@H](CO)[C@@H](O)[C@H](O)[C@H]4O[C@@H]4O[C@H](CO)[C@@H](O)[C@H](O)[C@H]4O)C(C)(C)[C@@H]3CC[C@]12C` [Rb2, ginsenoside Rb2], for which the oral bioavailability entry in series [1] is on record as “less than 5%”.
